Compound activity from PubChem BioAssay.
In the library only some 3.5% were active in any assay of this set; here they are far more common.
RGS4 pot: RGS4 potentiation or activation; 310,000 compounds, 0.92% hits; AID 463111; B-score at 10 µM; HEK293 M3R/inducible RGS4, carbachol calcium flux Fluo4; active compounds read low;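 active = B-score of the integrated calcium signal more than 4 SD below the library mean, with starting fluorescence not abnormally high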;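 note: negative B-score means reduced calcium response which marks RGS4 activation or potentiation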
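Detection: kinetic calcium fluorescence imaging with Fluo4-AM dye, 2 µM / Material: HEK293 cells with stable M3R and inducible RGS4 / Schedule: recording 10 s baseline at 1 Hz, 100 s post-agonist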
MrgX1 PAM: allosterically activates human MrgX1 receptor signaling; MrgX1-HEK293, Fluo-4 calcium flux, FDSS; active compounds read high; B-score at 10 µM; 310,000 compounds, 0.63% hits; AID 588675;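 active = plate-corrected calcium response at least 3 library SD above typical, normal starting fluorescence, not activating the receptor alone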;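 note: compound read alongside a low EC10 to EC30 dose of BAM8-22 agonist; peak minus trough fluorescence over baseline measured at the second addition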
Target sequence (Q96LB2 whole entry, looked up): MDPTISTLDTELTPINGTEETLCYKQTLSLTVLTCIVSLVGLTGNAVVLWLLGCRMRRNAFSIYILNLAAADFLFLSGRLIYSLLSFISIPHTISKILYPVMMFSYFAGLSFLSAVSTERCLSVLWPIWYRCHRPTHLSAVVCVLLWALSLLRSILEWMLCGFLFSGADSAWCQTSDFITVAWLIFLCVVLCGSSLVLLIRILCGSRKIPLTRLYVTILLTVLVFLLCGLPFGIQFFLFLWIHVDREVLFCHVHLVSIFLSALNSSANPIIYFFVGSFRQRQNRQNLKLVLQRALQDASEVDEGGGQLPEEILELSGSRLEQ
MrgX1 ag: activates human MrgX1 receptor signaling; Q96LB2; MrgX1-HEK293 cells, Fluo-4 calcium fluorescence, agonist mode; active compounds read high; B-score at 10 µM; 310,000 compounds, 0.44% hits; AID 588627;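 active = calcium response B-score plate-corrected fluorescence ratio at least 3 library SD, with starting fluorescence B-score inside 5 SD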
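Test system: HEK293 cells stably expressing human MrgX1 receptor; Input: fifteen thousand cells per well; Dosing: compound delivered in addition one of three; Schedule: overnight seeding, then 1 h dark dye loading; Technique: Fluo-4 NW calcium fluorescence; Measure: B-scored fluorescence response ratio; Controls: positive and negative controls per plate.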
RGS4 inh: human RGS4 inhibition. P49798. HEK293 M3R/RGS4 inducible, Fluo-4 calcium flux; active compounds read high; triggered by carbachol at its EC20. B-score at 10 µM. 310,000 compounds, 0.45% hits;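 active = B-score, a plate-corrected calcium signal, over three deviations above library mean, with baseline fluorescence within five deviations of library mean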;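 note: RGS4 expression induced by doxycycline in cells with stable M3 receptor; B-score is computed from the integrated fluorescence ratio over baseline after carbachol; higher B-score means a larger calcium signal and so more RGS4 inhibition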
MrgX1 antag: antagonists of human MrgX1 receptor; Q96LB2; MRGX1-HEK293 calcium flux, Fluo-4, BAM8-22 antagonism; active compounds read low; B-score at 10 µM; 310,000 compounds, 1.3% hits;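 active = calcium-response B-score plate-corrected more than 3 library SD below zero, starting fluorescence within 5 deviations, no agonist response on first addition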;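 note: peak minus trough fluorescence over baseline after final BAM8-22 challenge near maximal dose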
Starred values were filed as active, the others as inactive; i = inactive; · = not tested or not shown.

SMILES	RGS4 pot	MrgX1 PAM	MrgX1 ag	RGS4 inh	MrgX1 antag
CC(C)C(NC(N)=O)C(=O)NC1CCCCC1 (stereo not given)	i	i	i	i	i
COc1ccc(-c2cn(-c3ccc(OC)cc3)c3[n+]2-c2ccccc2CC3)cc1	i	i	i	i	-7.9*
CN1C(=O)C(O)(CC(=O)/C=C\c2ccc3c(c2)OCO3)c2ccccc21 (stereo not given)	i	i	i	i	-5.4*
CC(=O)Nc1ccc(C(=O)CN2C(=O)CSC2=O)cc1	i	i	i	i	i
Cc1noc(C)c1COc1ccc(C(=O)Nc2cccnc2)cc1	-7.4*	·	·	i	·
N#C/C(=C\c1cccs1)C(=O)Nc1nccs1	i	i	44*	i	i
O=C(Nc1ccc(-c2nc3ccccc3o2)cc1)c1ccc(N2CCOCC2)c([N+](=O)[O-])c1	i	i	i	i	-6.5*
CCN(CC)Cc1ccccc1Sc1ccccc1	-9.2*	i	i	i	i
Cc1nc2ccccn2c1C(=O)N/N=C/c1ccc([N+](=O)[O-])o1	i	i	i	i	-6*
COC(=O)c1ccccc1NC(=S)NC(=O)c1ccccc1	i	i	i	i	i
O=C(COC(=O)CCCNC(=O)c1ccc(Cl)cc1)Nc1cc(Cl)c(Cl)cc1Cl	i	i	i	i	i
Cc1cccc(S(=O)(=O)NCCc2ccccc2)c1	i	i	i	i	i
CN1CCN(/N=C/c2c3ccccc3c(Cl)c3ccccc23)CC1	i	9.3*	i	i	i
Cc1nc(N/N=C/c2ccc(O)cc2)c2cnn(-c3ccccc3)c2n1	i	i	i	i	-7.5*
Cc1ccc(C2C(C#N)=C(N)SC(N)=C2C#N)c(C)c1	i	i	52*	i	i
CC(=O)Nc1ccc(S(=O)(=O)NC2CC(=O)N(c3ccc4c(c3)OCCO4)C2)cc1 (stereo not given)	i	i	i	i	i
CN1C(=O)/C(=C/c2ccccc2OCc2ccccc2)NC1=S	i	i	i	i	i
CC(=O)Nc1ccc(S(=O)(=O)NCCCc2ccccc2)cc1	i	i	i	i	i
CNC(=O)c1cc2cc(OC)ccc2n1CCN(Cc1ccccc1)Cc1ccccc1	i	i	i	i	-7.8*
CC[n+]1c(/C=C/N(C)c2ccccc2)oc2ccc(F)cc21	i	i	i	i	-4.7*
NC(=O)C(CC(=O)O)NC(=O)[C@@H]1CCOc2c(I)cc([N+](=O)[O-])cc2C(=O)N[C@@H](CCC(=O)O)C(=O)N[C@@H](CO)C(=O)N1 (stereo not given in full)	·	i	i	·	-6.1*
COc1ccc(Oc2ccccc2/C=N/O)cc1	i	i	i	i	i
Cc1cccc(NS(=O)(=O)c2ccc(C)c(C(=O)NCc3ccncc3)c2)c1	i	i	i	i	i
COc1cccc(N2C(=O)C(Cc3c[nH]c4ccccc34)NC2=S)c1 (stereo not given)	i	i	i	i	i
CCCCCC(=O)NNC(=O)c1c(O)c2ccccc2n(CC)c1=O	i	i	i	i	i
CN1CCN(CCCNC(=O)c2ccc(/C=C3\Oc4ccccc4N(Cc4ccccc4F)C3=O)cc2)CC1	-8.3*	i	i	i	i
Clc1cc(CSc2ccccc2)nc(-c2ccccc2)n1	i	i	i	i	i
COc1cccc(NC(=O)c2ncc(Cl)c(Cl)c2Cl)c1	i	i	i	i	i
Cc1ccc(NS(=O)(=O)c2ccc(C(=O)NCC(c3ccco3)N(C)C)cc2)cc1 (stereo not given)	i	i	i	i	-4.9*
CCCCN(CCCNC(=O)c1c(C)cc(=O)oc1C)c1ccccc1	i	i	i	i	-7.9*
